Holding throughout (assay type): functional, cell-based
Experiment [1] is described as follows: Cytotoxic activity against mouse M12.C3.F6 cells assessed as reduction in cell viability incubated for 48 hrs by MTT assay. In a few lines: (§1)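 Cells seeded at 1 × 10^4 per well and left 24 h at 37 °C, 5% CO2 to attach, then given test substances at 200 to 0.05 μM for 48 h. Substances were dissolved in DMSO and diluted in medium (0.06–2.0% DMSO in cultures). MTT (5 mg/mL stock) was added for the final 4 h, and formazan was dissolved in acidic isopropanol. Absorbance was read at 570/650 nm against vehicle (100%). IC50 came from nonlinear regression of log-normalized data, six doses in triplicate, at least three experiments.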
On the technique in general: Formazan colour is commonly taken as a measure of viable cells.

The test system of a further experiment is HeLa. The experiment can be described thus: Cytotoxic activity against human HeLa cells assessed as reduction in cell viability incubated for 48 hrs by MTT assay. In a few lines:
as §1

For a further experiment, the system named is RAW264.7. Kind of experiment: Cytotoxic activity against mouse RAW264.7 cells assessed as reduction in cell viability incubated for 48 hrs by MTT assay. In a few lines:
as §1

For a further experiment, the system named is A549. Kind of experiment: Cytotoxic activity against human A549 cells assessed as reduction in cell viability incubated for 48 hrs by MTT assay. Put shortly: as §1
The next experiment relates to PC-3. Kind of experiment: Cytotoxic activity against human PC3 cells assessed as reduction in cell viability incubated for 48 hrs by MTT assay. Put shortly:
as §1

Where [2] appears, read: Mus musculus, RAW264.7, 48 h, read-out: IC50.

IC50 data for seven compounds are collected here from ChEMBL document CHEMBL3580629, “Diterpenoids and Triterpenoids from the Resin of Bursera microphylla and Their Cytotoxic Activity” (J Nat Prod, 2015).

The term IC50 denotes the concentration that inhibits the measured activity by half. As for `CC(C)=CCC/C(C)=C/C/C=C(\C)[C@H]1CCC2[C@@]3(C)CCC(=O)C(C)(C)C3CC[C@]21C` (stereo partly specified), the IC50 result (in experiment [1]; with HeLa; in the experiment with RAW264.7 (raw264.7); in the experiment with A549; in the experiment on PC-3 (pc-3)) was “Not Active” throughout.

As for `COc1cc(C[C@@H]2COC[C@H]2Cc2ccc3c(c2)OCO3)cc(OC)c1OC`, the IC50 in the experiment with RAW264.7 (setting [2]) stood at 400 nM.

Take `CC(C)=CCC/C(C)=C/C/C=C(\C)[C@H]1CCC2[C@@]3(C)CC[C@H](O)C(C)(C)C3CC[C@]21C` (stereo partly specified): the IC50 result (in experiment [1]; with HeLa; with RAW264.7 (raw264.7); in the experiment with A549; with PC-3 (pc-3)) was “Not Active” each time.

On to `COc1cc(C[C@@H](COC(C)=O)[C@H](COC(C)=O)Cc2ccc3c(c2)OCO3)cc(OC)c1OC`, for which the IC50 in experiment [1] (Mus musculus, 48 h, read-out: IC50) was found to be 2500 nM; in the experiment on RAW264.7 (setting [2]), 200 nM.

For `CC(=O)OC[C@H](Cc1ccc2c(c1)OCO2)[C@H](COC(C)=O)Cc1ccc2c(c1)OCO2`, the IC50 in the experiment with RAW264.7 (setting [2]) amounted to 9800 nM.

Take `CC(=O)O[C@@]1(C(C)C)C/C=C(\C)CC[C@@H]2O[C@@]2(C)CC/C=C(\C)CC1` (relative stereo): the IC50 entry (in experiment [1]; in the experiment with HeLa; in the experiment with RAW264.7 (raw264.7); with A549; in the experiment with PC-3 (pc-3)) was “Not Active” in each case.

Take `COc1cccc2c1C(=O)c1c(O)c3c(c(O)c1C2=O)C[C@@](O)(C(=O)CO)C[C@@H]3O[C@H]1C[C@H](N)[C@H](O)[C@H](C)O1` [DOXORUBICIN]: the IC50 in the experiment on RAW264.7 (setting [2]) turned out to be 630 nM; in the experiment on PC-3 (Homo sapiens, PC-3, 48 h, read-out: IC50), 3180 nM.
